# Measurements from ChEMBL document CHEMBL2034842, “Synthesis, anti-Candida activity, and cytotoxicity of new (4-(4-iodophenyl)thiazol-2-yl)hydrazine derivatives” (Eur J Med Chem, 2012).
# Experiments:
# Enterococcus faecalis = assay: Antibacterial activity against Enterococcus faecalis after 18 to 22 hrs by […]; assay type: functional
# [1] = Antiproliferative activity against human Hep2 cells assessed as cell survival fraction at 5 ug/mL after 24 hrs by MTT assay; assay type: cell-based; conditions: HEp-2 cells, read-out: Survival
# In short: (§1)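 Hep2 (human laryngeal carcinoma) cells maintained in DMEM + 10% FBS + 1% pen/strep, 37 °C, 5% CO2. Seeded in triplicate at 1 × 10^5/well in serum-free medium and exposed 24 h at 37 °C to six compound concentrations (100–0.05). DMSO stock diluted in medium, final DMSO ≤0.5%. MTT reagent added for 2 h at 37 °C, then detergent for 2 h at RT in the dark. Read as OD550 minus OD650.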
# [2] = Antiproliferative activity against human Hep2 cells assessed as cell survival fraction at 0.5 ug/mL after 24 hrs by MTT assay; assay type: cell-based; conditions: HEp-2 cells, read-out: Survival; in short: as §1
# [3] = Cytotoxicity against human Hep2 cells assessed as cell survival fraction at 100 ug/mL after 24 hrs by trypan blue exclusion method; assay type: cell-based; conditions: HEp-2 cells, read-out: Survival
# In short: (§2)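 Hep2 cells grown in DMEM + 10% FBS + 1% pen/strep at 37 °C, 5% CO2, used at 60–70% confluency. Exponential-phase cells (1 × 10^5/mL) incubated 24 h with six concentrations (100–0.05), final DMSO ≤0.5%. Controls were cells alone or cells + DMSO, with 1 mM sodium nitroprusside as positive control. Cells scraped off, mixed 1:1 with 0.4% trypan blue and counted on a hemocytometer by two operators. Blue cells were scored dead; results given as % viable cells.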
# [4] = Antiproliferative activity against human Hep2 cells assessed as cell survival fraction at 10 ug/mL after 24 hrs by MTT assay; assay type: cell-based; conditions: HEp-2 cells, read-out: Survival; in short: as §1
# Candida parapsilosis = assay: Antifungal activity against 4 strains of Candida parapsilosis after 24 hrs by […]; assay type: functional; conditions: Lodderomyces parapsilosis
# [5] = Cytotoxicity against human Hep2 cells assessed as cell survival fraction at 10 ug/mL after 24 hrs by trypan blue exclusion method; assay type: cell-based; conditions: HEp-2 cells, read-out: Survival; in short: as §2
# [6] = Antiproliferative activity against human Hep2 cells assessed as cell survival fraction at 100 ug/mL after 24 hrs by MTT assay; assay type: cell-based; conditions: HEp-2 cells, read-out: Survival; in short: as §1
# [7] = Cytotoxicity against human Hep2 cells assessed as cell survival fraction at 0.05 ug/mL after 24 hrs by trypan blue exclusion method; assay type: cell-based; conditions: HEp-2 cells, read-out: Survival; in short: as §2
# Candida albicans = assay: Antifungal activity against 10 strains of Candida albicans after 24 hrs by […]; assay type: functional
# Klebsiella pneumoniae = assay: Antibacterial activity against Klebsiella pneumoniae after 18 to 22 hrs by […]; assay type: functional
# Pichia kudriavzevii = assay: Antifungal activity against 3 strains of Candida krusei after 24 hrs by […]; assay type: functional
# Candida tropicalis = assay: Antifungal activity against 4 strains of Candida tropicalis after 24 hrs by […]; assay type: functional
# Escherichia coli = assay: Antibacterial activity against Escherichia coli after 18 to 22 hrs by […]; assay type: functional
# HEp-2 [8] = assay: Antiproliferative activity against human Hep2 cells assessed as cell survival fraction after 24 hrs by MTT assay; assay type: cell-based; conditions: HEp-2, 24 h
# In short: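 Hep2 laryngeal carcinoma cells seeded in triplicate at 1 × 10^5/well in serum-free DMEM. Exposed 24 h at 37 °C, 5% CO2, to six concentrations ([…]); DMSO ≤0.5%. MTT reagent added for 2 h at 37 °C, then detergent for 2 h at room temperature in the dark. OD550 minus OD650 read. EC50 from ≥3 independent experiments.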
# [Candida] sake = Antifungal activity against 2 strains of Candida sake after 24 hrs by […]; assay type: functional; conditions: Fermentozyma sake
# Proteus vulgaris = assay: Antibacterial activity against Proteus vulgaris after 18 to 22 hrs by […]; assay type: functional
# [9] = Antiproliferative activity against human Hep2 cells assessed as cell survival fraction at 0.05 ug/mL after 24 hrs by MTT assay; assay type: cell-based; conditions: HEp-2 cells, read-out: Survival; in short: as §1
# Staphylococcus aureus = assay: Antibacterial activity against Staphylococcus aureus after 18 to 22 hrs by […]; assay type: functional
# [10] = Cytotoxicity against human Hep2 cells assessed as cell survival fraction at 0.5 ug/mL after 24 hrs by trypan blue exclusion method; assay type: cell-based; conditions: HEp-2 cells, read-out: Survival; in short: as §2
# Nakaseomyces glabratus = assay: Antifungal activity against 4 strains of Candida glabrata after 24 hrs by […]; assay type: functional
# Streptococcus pyogenes = assay: Antibacterial activity against Streptococcus pyogenes after 18 to 22 hrs by […]; assay type: functional
# [11] = Antiproliferative activity against human Hep2 cells assessed as cell survival fraction at 50 ug/mL after 24 hrs by MTT assay; assay type: cell-based; conditions: HEp-2 cells, read-out: Survival; in short: as §1
# Staphylococcus warneri = assay: Antibacterial activity against Staphylococcus warneri after 18 to 22 hrs by […]; assay type: functional
# Klebsiella aerogenes = assay: Antibacterial activity against Enterobacter aerogenes after 18 to 22 hrs by […]; assay type: functional
# [12] = Cytotoxicity against human Hep2 cells assessed as cell survival fraction at 5 ug/mL after 24 hrs by trypan blue exclusion method; assay type: cell-based; conditions: HEp-2 cells, read-out: Survival; in short: as §2
# [13] = Cytotoxicity against human Hep2 cells assessed as cell survival fraction at 50 ug/mL after 24 hrs by trypan blue exclusion method; assay type: cell-based; conditions: HEp-2 cells, read-out: Survival; in short: as §2
# HEp-2 [14] = assay: Cytotoxicity against human Hep2 cells assessed as cell survival fraction after 24 hrs by trypan blue exclusion method; assay type: cell-based; conditions: HEp-2, 24 h
# In short: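 Hep2 cells in DMEM with 10% FBS and 1% penicillin-streptomycin, at 37 °C, 5% CO2, grown to 60–70% confluency. Seeded at 1 × 10^5/mL and exposed 24 h to six concentrations ([…]); DMSO ≤0.5%. Controls were cells alone, cells with DMSO, and 1 mM nitroprusside. Scraped cells mixed 1:1 with 0.4% trypan blue; blue cells counted as dead by hemocytometer, two operators. EC50 from ≥3 independent experiments.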
smiles,measurement,setting,value
CCC/C(C)=N/Nc1nc(-c2ccc(I)cc2)cs1,MIC,Enterococcus faecalis,32 µg/mL
same,"viability at 24 h, 5 ug/mL",[1],72%
same,"viability at 24 h, 0.5 ug/mL",[2],98%
same,"viability at 24 h, 100 ug/mL",[3],60%
same,"viability at 24 h, 10 ug/mL",[4],68%
same,MIC,Candida parapsilosis,2 µg/mL
same,"viability at 24 h, 10 ug/mL",[5],60%
same,"viability at 24 h, 100 ug/mL",[6],0%
same,"viability at 24 h, 0.05 ug/mL",[7],92%
same,MIC,Candida albicans,0.25 µg/mL
same,MIC,Klebsiella pneumoniae,32 µg/mL
same,MIC,Pichia kudriavzevii,4 µg/mL
same,MIC,Candida tropicalis,0.5 µg/mL
same,MIC,Escherichia coli,> 128 µg/mL
same,EC50,HEp-2 [8],45 µg/mL
same,MIC,[Candida] sake,32 µg/mL
same,MIC,Proteus vulgaris,> 128 µg/mL
same,"viability at 24 h, 0.05 ug/mL",[9],100%
same,MIC,Staphylococcus aureus,32 µg/mL
same,"viability at 24 h, 0.5 ug/mL",[10],75%
same,MIC,Nakaseomyces glabratus,2 µg/mL
same,MIC,Streptococcus pyogenes,4 µg/mL
same,"viability at 24 h, 50 ug/mL",[11],62%
same,MIC,Staphylococcus warneri,32 µg/mL
same,MIC,Klebsiella aerogenes,> 128 µg/mL
same,"viability at 24 h, 5 ug/mL",[12],65%
same,"viability at 24 h, 50 ug/mL",[13],63%
CCC(CC)=NNc1nc(-c2ccc(I)cc2)cs1,MIC,Enterococcus faecalis,32 µg/mL
same,"viability at 24 h, 5 ug/mL",[1],90%
same,"viability at 24 h, 0.5 ug/mL",[2],92%
same,"viability at 24 h, 100 ug/mL",[3],58%
same,"viability at 24 h, 10 ug/mL",[4],90%
same,MIC,Candida parapsilosis,2 µg/mL
same,"viability at 24 h, 10 ug/mL",[5],67%
same,"viability at 24 h, 100 ug/mL",[6],10%
same,"viability at 24 h, 0.05 ug/mL",[7],92%
same,MIC,Candida albicans,0.25 µg/mL
same,MIC,Klebsiella pneumoniae,16 µg/mL
same,MIC,Pichia kudriavzevii,256 µg/mL
same,MIC,Candida tropicalis,0.5 µg/mL
same,MIC,Escherichia coli,32 µg/mL
same,EC50,HEp-2 [8],50 µg/mL
same,MIC,[Candida] sake,256 µg/mL
same,MIC,Proteus vulgaris,32 µg/mL
same,"viability at 24 h, 0.05 ug/mL",[9],95%
same,MIC,Staphylococcus aureus,> 128 µg/mL
same,"viability at 24 h, 0.5 ug/mL",[10],85%
same,MIC,Nakaseomyces glabratus,2 µg/mL
same,MIC,Streptococcus pyogenes,32 µg/mL
same,"viability at 24 h, 50 ug/mL",[11],45%
same,MIC,Staphylococcus warneri,32 µg/mL
same,MIC,Klebsiella aerogenes,16 µg/mL
same,"viability at 24 h, 5 ug/mL",[12],80%
same,"viability at 24 h, 50 ug/mL",[13],63%
Clc1ccccc1C(c1ccccc1)(c1ccccc1)n1ccnc1 [CLOTRIMAZOLE],"viability at 24 h, 5 ug/mL",[1],82%
same,"viability at 24 h, 0.5 ug/mL",[2],85%
same,"viability at 24 h, 100 ug/mL",[3],10%
same,"viability at 24 h, 10 ug/mL",[4],70%
same,MIC,Candida parapsilosis,0.5 µg/mL
same,"viability at 24 h, 10 ug/mL",[5],68%
same,"viability at 24 h, 100 ug/mL",[6],20%
same,"viability at 24 h, 0.05 ug/mL",[7],100%
same,MIC,Candida albicans,2 µg/mL
same,MIC,Pichia kudriavzevii,2 µg/mL
same,MIC,Candida tropicalis,1 µg/mL
same,EC50,HEp-2 [8],48 µg/mL
same,MIC,[Candida] sake,2 µg/mL
same,EC50,HEp-2 [14],40 µg/mL
same,"viability at 24 h, 0.05 ug/mL",[9],100%
same,"viability at 24 h, 0.5 ug/mL",[10],87%
same,MIC,Nakaseomyces glabratus,0.25 µg/mL
same,"viability at 24 h, 50 ug/mL",[11],32%
same,"viability at 24 h, 5 ug/mL",[12],70%
same,"viability at 24 h, 50 ug/mL",[13],20%
